Usually AUC(0-t) stands for exposure summed from dosing to a finite time, without extrapolation to infinity. As a reminder, the Cmax is the maximum level reached in the sampled fluid or tissue. The term Tmax denotes the time from dosing to the highest level.

This is an account of results in ChEMBL document CHEMBL4339193, “Phenotypic Screening-Based Identification of 3,4-Disubstituted Piperidine Derivatives as Macrophage M2 Polarization Modulators: An Opportunity for Treating Multiple Sclerosis” (J Med Chem, 2019).

Activity calls are given as the source filed them. The rule behind the calls is not given here.

For series [1], the target named is Signal transducer and activator of transcription 3 (Mus musculus) (UniProt P42227). The experiment in a line: Stimulation of STAT3 phosphorylation at Y705 residue in mouse RAW264.7 cells at 300 nM measured after 4 to 24 hrs by Western blot analysis. It is filed as cell-based. A digest of the protocol: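 Cell lysates separated by SDS-PAGE, transferred to PVDF and probed for Akt, p-Akt(308), p-Akt(473), Stat3, p-Stat3(Y705), Stat6 and p-Stat6; ECL detection, GAPDH as loading control.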
(In western blotting, separated proteins are transferred to a membrane and probed.)

For series [2], the system named is RAW264.7. The experiment in a line: Modulation of M2 polarization in mouse RAW264.7 cells assessed as up regulation of CD163 mRNA expression at 300 nM measured after 24 hrs by qRT-PCR analysis. Type of series: functional, cell-based. For orientation: Quantitative PCR measures a nucleic acid by following its amplification.
Series [3] relates to BMDM. The experiment in a line: Antiinflammatory activity in LPS-induced C57BL/6J mouse BMDM cells assessed as suppression of M1 macrophage-stimulated Th1 cell population by measuring decrease in IFNgamma level at 300 nM measured after 48 hrs by ELISA. It is filed as functional, cell-based. A digest of the protocol:
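Supernatant collected from the 72 h coculture of CFSE-labelled naïve CD4+ T cells (anti-CD3/anti-CD28, 500 ng/ml each, 1:1) with BMDMs pretreated 48 h with 50 ng/ml LPS plus 300 nM compound. IFN-γ or IL-17A quantified by ELISA. Mean ± SEM, at least three independent experiments.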

The test system of series [4] is BMDM. The experiment in a line: Inhibition of LPS-induced M1 polarization in C57BL/6J mouse BMDM cells assessed as down regulation of Inos mRNA expression at 300 nM measured after 24 hrs by qRT-PCR analysis. It is filed as functional, cell-based. Put shortly: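 BMDMs pre-incubated 24 h with 50 ng/ml LPS to induce M1, then treated 24 h with 300 nM compound. Total RNA extracted with Trizol; Mcp1, Inos and Cd86 mRNA measured by qRT-PCR. Mean ± SEM.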

Series [5] can be described thus: AUC (0 to t) in Sprague-Dawley rat at 10 mg/kg, iv administered as single dose by LC/MS analysis. Type of series: ADME, organism-based. The conditions noted are these: in vivo. Put shortly:
(§1)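 Single dose in rats; venous blood (100 µL) drawn at 0, 0.5, 1, 2, 4, 8 and 12 h, plasma separated by centrifugation and held at -20 °C. Compound measured by LC/MS; Cmax, Tmax, t1/2 and AUC derived from the concentration–time data.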

Series [6] has as its system Mus musculus. The experiment in a line: Antiinflammatory activity in C57BL/6J mouse model of MOG (35 to 55 residues)/pertussis toxin/complete Freund's adjuvant-induced experimental allergic encephalomyelitis assessed as TH17 cell population in spinal cord by measuring IL17 level at 200 mg/kg, ig administered daily starting from 7 days post-immunization measured after 14 to 21 days post-immunization by flow cytometry analysis (reference value: 7.7%). It is filed as functional. Put shortly: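 EAE induced with MOG35-55 (2 mg/ml in PBS) emulsified in CFA containing 4 mg/ml heat-killed M. tuberculosis H37Ra, injected s.c. into the neck and both hindlegs. Drug in saline daily from day 7. Between days 13 and 19, CNS mononuclear cells were taken by collagenase IV digestion and a 70%/30% Percoll gradient. Cells were restimulated 5 h with brefeldin A 2 µg/ml, PMA 0.1 µg/ml and ionomycin 0.5 µg/ml, stained for surface CD4, fixed and permeabilised, then stained intracellularly for IFN-γ/IL-17A. Analysed by flow cytometry; n=4 mice per group.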
(In flow cytometry, cells or beads pass a laser one at a time.)

Series [7] relates to RAW264.7. The experiment in a line: Modulation of M2 polarization in mouse RAW264.7 cells assessed as up regulation of IL13RA1 mRNA expression at 300 nM measured after 24 hrs by qRT-PCR analysis. Type of series: functional, cell-based.
Series [8] in a line: Cmax in Sprague-Dawley rat at 10 mg/kg, iv administered as single dose by LC/MS analysis. The conditions noted are these: in vivo. It is filed as ADME, organism-based. On the set-up: dose 10 mg/kg, route intravenous. A digest of the protocol: as §1
The test system of series [9] is Mus musculus. The experiment in a line: Inhibition of M1 polarization in C57BL/6J mouse model of MOG (35 to 55 residues)/pertussis toxin/complete Freund's adjuvant-induced experimental allergic encephalomyelitis assessed as CD86 level in spleen at 200 mg/kg, ig administered daily starting from 7 days post-immunization measured after 13 to 19 days post-immunization by flow cytometry analysis (reference value: 11.8%). Type of series: functional. On the set-up: scale not given: the % may be the effect or the level left. Put shortly: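 MOG35-55/CFA EAE mice were dosed daily in saline from day 7 and sampled between days 13 and 19. Cells came from spleen and dLN by mechanical dissociation and from CNS by collagenase IV/Percoll. They were stained for F4/80 with CD206 (M2) or CD86 (M1), and each was read by flow cytometry as a percentage of total F4/80+ macrophages.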

Series [10] is described as follows: Tmax in Sprague-Dawley rat at 10 mg/kg, iv administered as single dose by LC/MS analysis. The conditions noted are these: in vivo. Type of series: ADME, organism-based. A digest of the protocol:
as §1

For series [11], the system named is Mus musculus. The experiment in a line: Antiinflammatory activity in C57BL/6J mouse model of MOG (35 to 55 residues)/pertussis toxin/complete Freund's adjuvant-induced experimental allergic encephalomyelitis assessed as reduction in demyelination in spinal cord at 200 mg/kg, ig administered daily starting from 7 days post-immunization measured after 14 days post-immunization by H and E staining based microscopic analysis. Type of series: functional, organism-based. A digest of the protocol: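 EAE mice dosed daily in saline from day 7 were perfused with PBS and fixed in 4% PFA on day 14; spinal cords were taken. For LFB, frozen OCT sections sat 3 h in 0.1% Luxol Fast Blue at 56-60°C, were differentiated in 0.05% lithium carbonate for 10-12 s, cleared in 70% ethanol, dehydrated and mounted. For H&E, paraffin sections were stained to assess inflammation.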

In series [12] the test system is Mus musculus. The experiment in a line: Antiinflammatory activity in C57BL/6J mouse model of MOG (35 to 55 residues)/pertussis toxin/complete Freund's adjuvant-induced experimental allergic encephalomyelitis assessed as effect on dendritic cell population in CNS by measuring change in CD11c level at 200 mg/kg, ig administered daily starting from 7 days post-immunization measured after 13 to 19 days post-immunization by flow cytometry analysis. Type of series: functional, organism-based. Put shortly:
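MOG35-55/CFA EAE mice were dosed daily in saline from day 7 and sampled between days 13 and 19. Spleens and dLNs were mechanically dissociated to single cells. CNS cells came from collagenase IV digestion and a 70%/30% Percoll gradient. Cells were surface-stained with fluorochrome antibodies, including CD4, CD11b, CD11c and MHC-II, and analysed by flow cytometry.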

Series [13] can be described thus: Ratio of AUC (0 to t) to AUC (0 to infinity) in Sprague-Dawley rat at 10 mg/kg, iv administered as single dose […]. It is filed as ADME, organism-based. The conditions noted are these: in vivo.
The test system of series [14] is RAW264.7. The experiment in a line: Modulation of M2 polarization in mouse RAW264.7 cells assessed as up regulation of CCR2 mRNA expression at 300 nM measured after 24 hrs by qRT-PCR analysis. Type of series: functional, cell-based.
The subject of series [15] is RAW264.7. The experiment in a line: Modulation of M2 polarization in mouse RAW264.7 cells assessed as change in Arg1 mRNA expression at 300 nM measured after 24 hrs by qRT-PCR analysis relative to control. It is filed as functional. A digest of the protocol: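 RAW264.7 cells (DMEM, 10% FBS) given 300 nM compound for 24 h; IL-4 20 ng/ml as positive control. Arg1 mRNA measured by qRT-PCR; fold change = expression in dosed group / expression in untreated control.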

Signal transducer and activator of transcription 3 (Mus musculus), sequence (P42227 whole entry): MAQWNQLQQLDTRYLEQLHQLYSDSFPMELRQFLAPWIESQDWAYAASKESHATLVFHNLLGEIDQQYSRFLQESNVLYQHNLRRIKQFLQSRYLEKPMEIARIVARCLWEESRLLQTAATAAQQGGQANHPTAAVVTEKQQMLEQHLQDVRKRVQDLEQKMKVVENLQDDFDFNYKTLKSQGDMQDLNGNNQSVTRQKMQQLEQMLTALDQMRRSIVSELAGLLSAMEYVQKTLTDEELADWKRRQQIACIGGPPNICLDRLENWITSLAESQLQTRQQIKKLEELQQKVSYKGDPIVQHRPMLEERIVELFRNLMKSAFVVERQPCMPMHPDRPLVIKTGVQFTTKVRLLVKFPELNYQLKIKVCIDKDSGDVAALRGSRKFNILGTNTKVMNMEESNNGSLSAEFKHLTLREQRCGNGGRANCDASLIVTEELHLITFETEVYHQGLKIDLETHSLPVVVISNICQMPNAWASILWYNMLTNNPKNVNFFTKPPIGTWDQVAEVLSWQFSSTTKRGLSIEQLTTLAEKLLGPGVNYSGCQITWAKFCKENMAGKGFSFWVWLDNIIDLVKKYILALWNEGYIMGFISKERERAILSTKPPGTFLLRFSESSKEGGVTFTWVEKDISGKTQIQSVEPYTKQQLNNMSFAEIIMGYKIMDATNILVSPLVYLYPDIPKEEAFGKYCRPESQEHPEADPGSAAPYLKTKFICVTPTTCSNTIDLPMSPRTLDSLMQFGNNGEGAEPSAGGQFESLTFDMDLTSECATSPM

With `Cl.Cn1ncc(Cl)c1-c1ccc(C(=O)N[C@@H]2CNCC[C@H]2c2cccc(F)c2)cc1`, the result (in series [1]; in the series with RAW264.7 [2]; with BMDM [3]; with RAW264.7 [7]; in the series on Mus musculus [11]; in the series on RAW264.7 [14]) was Active. Also, in the series on BMDM [4], the inhibition entry was “Active”. In series [5], this molecule returned an AUC(0-t) of 1840 ng·h/mL. The Activity in the series with Mus musculus [6] is reported as 4.5%; in the series with Mus musculus [9], 6.9%. The Cmax in series [8] came to 1000 ng/mL. Besides, in series [10], the Tmax is 4.98 min. Also, the result in the series with Mus musculus [12] was inactive. For the same molecule, the “Ratio AUC” value in series [13] came to 98.75%. Moreover, the “fold change (FC)” value in the series on RAW264.7 [15] is given as 13.97.
